Data on seven molecules can be found in ChEMBL document CHEMBL1132464, “Specific nonpeptide photoprobes as tools for the structural study of the angiotensin II AT(1) receptor” (J Med Chem, 1999).

For test [1], the target named is T1, Type-1 angiotensin II receptor A (Rattus norvegicus) (UniProt P25095).
T1 sequence (whole entry): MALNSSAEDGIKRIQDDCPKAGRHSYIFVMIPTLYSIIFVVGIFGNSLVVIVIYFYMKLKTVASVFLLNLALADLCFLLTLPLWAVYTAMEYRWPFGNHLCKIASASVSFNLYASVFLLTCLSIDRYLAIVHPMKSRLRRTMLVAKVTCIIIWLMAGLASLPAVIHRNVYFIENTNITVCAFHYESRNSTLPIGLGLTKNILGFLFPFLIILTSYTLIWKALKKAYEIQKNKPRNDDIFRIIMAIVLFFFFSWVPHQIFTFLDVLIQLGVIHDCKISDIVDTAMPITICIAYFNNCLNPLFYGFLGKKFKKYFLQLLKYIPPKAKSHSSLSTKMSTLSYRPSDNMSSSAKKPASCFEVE
The test can be described thus: The compound was evaluated for irreversible binding to [125I]Sar-AII in CHO cells expressing the Angiotensin II receptor, type 1 without UV irradiation. The test is classed as cell-based. In outline:
(§1)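 CHO cells stably expressing rat AT1A receptor in 24-well clusters; incubated 4 h at 4 °C in dark with photoactivatable ligand (nonpeptide 50 or 10 nM; peptide azido probe 10 nM) in PBS pH 7.4, 5 mM MgCl2, 0.1 mg/mL bacitracin; washed, irradiated or not 5 min at 0 °C, 254 nm; two 30-min 30 °C dissociation incubations; remaining sites titrated with 5 nM [125I]Sar1-AII, 2 h, 4 °C; % of control, triplicates.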

Test [2] deals with T2, Type-1 angiotensin II receptor A (Rattus norvegicus, UniProt P25095).
T2 sequence (P25095 whole entry): T1 sequence (whole entry)
Nature of the test: The compound was evaluated for the inhibition of [125I]-Sar-AII binding to Angiotensin II receptor, type 1 from purified rat liver membranes. Type of test: cell membranes, Membrane. In a few lines: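 Purified rat liver membranes (AT1 only), 10 μg protein/assay, competition against [125I]Sar1-AII tracer for 30 min at 30 °C in 50 mM phosphate pH 7.4, 5 mM MgCl2, 0.1 mg/mL bacitracin, 0.6% Me2SO, no BSA; triplicates; GF/C filtration; Ki via Ekins equation.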

The target of test [3] is T1, Type-1 angiotensin II receptor A (Rattus norvegicus). Nature of the test: The compound was evaluated for irreversible binding to [125I]Sar-AII in CHO cells expressing the Angiotensin II receptor, type 1 with UV irradiation. The test is classed as cell-based. In outline:
as §1

For a further test, the species on record is Oryctolagus cuniculus. Nature of the test: The compound was evaluated for the inhibition of AII-induced contraction in the rabbit aorta strips. Type of test: functional. In a few lines:
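Rabbit aortic rings (4 mm) in 37 °C organ baths, Krebs-Henseleit gassed O2/CO2 95/5, passive tension 2 g, isometric tension recorded; three to five antagonist concentrations, one per ring, against 3 nM AII contraction; IC50 = concentration halving AII response; mean of six experiments.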

Test [4] has as its target T2, Type-1 angiotensin II receptor A. Nature of the test: The compound was evaluated for the direct binding of tritiated compound to the recombinant Angiotensin II receptor, type 1 stably expressed in CHO cells. Type of test: cell-based. In a few lines: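 Intact CHO cells stably expressing rat AT1A, grown to confluence (~5 × 10^5 cells/well), incubated 4 h at 4 °C with graded tritiated ligand in PBS pH 7.4, 5 mM MgCl2, 0.1 mg/mL bacitracin, 0.6% Me2SO; nonspecific binding with excess Sar1-AII or unlabeled nonpeptide; ice-cold washes, NaOH lysis, scintillation counting; Kd by Scatchard analysis, mean of four experiments.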

pIC50, pKd, pKi: −log10 of the molar value.

For `CCCCc1ncc(CNc2ccccc2C(=O)O)n1Cc1ccc(C(=O)NS(=O)(=O)c2ccccc2N=[N+]=[N-])cc1`, the results for the Control in test [1] and in test [3] were 50% and 55%, respectively. The molecule also showed a negative-log Ki (pKi) in test [2] of 8.82. This molecule gave a pIC50 in the test listed under Oryctolagus cuniculus of 8.46.
As to `[3H]c1nc(CCCC)n(Cc2ccc(C(=O)O)cc2)c1CNc1ccccc1C(=O)O`, the pKd in test [4] is 8.46.
Still for that read-out and setting: then `[3H]c1ccc(S(=O)(=O)NC(=O)c2ccc(Cn3c(CNc4ccccc4C(=O)O)cnc3CCCC)cc2)c(Cl)c1`, with 8.89.
On to `[3H]c1nc(CCCC)n(Cc2ccc(C(=O)O)cc2)c1C([3H])Nc1cc(N=[N+]=[N-])ccc1C(=O)O` (stereo not given), for which the pKd in test [4] was 7.93.
`CCCCc1ncc(CNc2ccccc2C(=O)O)n1Cc1ccc(C(=O)O)cc1` gave a negative-log Ki (pKi) in test [2] of 7.92. In the test listed under Oryctolagus cuniculus, the negative logarithm of the IC50 (pIC50) was 8.44.
With `CCCCc1ncc(CNc2cc(N=[N+]=[N-])ccc2C(=O)O)n1Cc1ccc(C(=O)O)cc1`, the figures for the Control in test [1] and in test [3] were 91% and 64%, respectively. This molecule had a negative-log Ki (pKi) in test [2] of 7.66. The pIC50 in the test filed under Oryctolagus cuniculus was 8.20.
Turning to `CCCCc1ncc(CNc2ccccc2C(=O)O)n1Cc1ccc(C(=O)NS(=O)(=O)c2ccccc2Cl)cc1`, in test [2], the pKi was 8.60. The pIC50 in the test filed under Oryctolagus cuniculus was 9.10.

For orientation: pKi means the negative decadic logarithm of the Ki, by convention in mol/L. Lower therefore signals a high Ki. The term pIC50 denotes −log10 of the IC50, conventionally taken in molar units. A higher pIC50 goes with a small IC50. The pKd is −log10 of the Kd, conventionally taken in molar units.
